Active and inactive are the calls of the source. The calls are words filed in the database; no cut-off is given here.
Assays:
[1] = Growth inhibition of human CUTLL1 cells in presence of 1 uM dexamethasone after 48 hrs by alamar blue assay; format: functional, cell-based; details: CUTLL1, 48 h
Summary of the method: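 CUTLL1 cells given compound alone or with dexamethasone 1 μM. Growth inhibition measured by alamar blue after 48 h.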

CUTLL1 [2] = assay: Growth inhibition of human CUTLL1 cells at 50 uM in presence of MG262 after 48 hrs by alamar blue assay; format: functional, cell-based
[3] = target: Gamma-secretase (Homo sapiens) (UniProt Q96BI3+Q9NZ42+Q8WW43+P49768+Q92542+P49810); assay: Inhibition of gamma secretase in human CUTLL1 cells assessed as effect on NOTCH cleavage level at 25 uM after 24 hrs by Western blotting; format: cell-based
Summary of the method: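 Western blot of intracellular NOTCH (ICN) in CUTLL1 cells after 24 h exposure to compound alone or with 1 μM dexamethasone. The γ-secretase inhibitor Compound E (100 nM) plus dexamethasone was the reference treatment.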

CUTLL1 [4] = assay: Growth inhibition of human CUTLL1 cells with low GR expression levels at 50 uM after 48 hrs by alamar blue assay; format: functional, cell-based
Summary of the method: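 Human CUTLL1 T-ALL cells engineered to express high (overexpressed) or low (knockdown) glucocorticoid receptor levels. Exposed to compound alone or with 1 μM dexamethasone. Alamar blue growth inhibition read after 48 h.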

CUTLL1 [5] = assay: Increase in GR expression in human CUTLL1 cells at < 25 uM after 24 hrs by Western blotting method; format: functional, cell-based
CUTLL1 [6] = assay: Increase in GR expression in human CUTLL1 cells at 25 to 50 uM in presence of 1 uM dexamethasone after 24 hrs by RT-qPCR method; format: functional, cell-based
Summary of the method: (§1)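 CUTLL1 cells exposed to compound (25 or 50 μM) alone, with 1 μM dexamethasone, or with dexamethasone plus 1 μM RU486, for 6 or 24 h. GR measured as protein by Western blot and as transcript by RT-qPCR.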

CUTLL1 [7] = assay: Increase in GR expression in human CUTLL1 cells at 25 to 50 uM in presence of 1 uM dexamethasone and 1 uM […] and glucocorticoid receptor antagonist RU486 after 24 hrs by RT-qPCR method; format: functional, cell-based; summary of the method: as §1
CUTLL1 [8] = assay: Increase in GR expression in human CUTLL1 cells at 50 uM after 6 hrs by Western blotting method; format: functional, cell-based; summary of the method: as §1
CUTLL1 [9] = assay: Effect on LILRB3 gene expression in human CUTLL1 cells in presence of 1 uM dexamethasone at 30 uM after 24 hrs by microarray method; format: functional, cell-based
Summary of the method: (§2)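 CUTLL1 T-ALL cells exposed 24 h to vehicle (DMSO), dexamethasone alone (1 μM), test agent alone (30 μM), or dexamethasone (1 μM) plus test agent (30 μM), in triplicate. Expression profiled by microarray. Leading-edge genes from GSEA were compared between the dexamethasone-plus-agent and dexamethasone-alone groups, using glucocorticoid-regulated gene sets from ALL patients on glucocorticoid therapy.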

CUTLL1 [10] = assay: Effect on SMAP2 gene expression in human CUTLL1 cells in presence of 1 uM dexamethasone at 30 uM after 24 hrs by microarray method; format: functional, cell-based
Summary of the method: (§3)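 Human CUTLL1 T-ALL cells exposed for 24 h to vehicle (DMSO), dexamethasone alone (1 μM), test compound alone (30 μM), or dexamethasone 1 μM plus compound 30 μM, each in triplicate. Expression profiled by microarray. Glucocorticoid-regulated gene sets from ALL patients on glucocorticoid therapy scored by GSEA. Leading-edge genes compared between the combination and dexamethasone alone.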

CUTLL1 [11] = assay: Effect on PFAS gene expression in human CUTLL1 cells in presence of 1 uM dexamethasone at 30 uM after 24 hrs by microarray method; format: functional, cell-based; summary of the method: as §3
CUTLL1 [12] = assay: Effect on SPC25 gene expression in human CUTLL1 cells in presence of 1 uM dexamethasone at 30 uM after 24 hrs by microarray method; format: functional, cell-based; summary of the method: as §3
CUTLL1 [13] = assay: Effect on CHEK1 gene expression in human CUTLL1 cells in presence of 1 uM dexamethasone at 30 uM after 24 hrs by microarray method; format: functional, cell-based; summary of the method: as §2
CUTLL1 [14] = assay: Effect on DSCC1 gene expression in human CUTLL1 cells in presence of 1 uM dexamethasone at 30 uM after 24 hrs by microarray method; format: functional, cell-based; summary of the method: as §2
CUTLL1 [15] = assay: Effect on BCCIP gene expression in human CUTLL1 cells in presence of 1 uM dexamethasone at 30 uM after 24 hrs by microarray method; format: functional, cell-based; summary of the method: as §2
CUTLL1 [16] = assay: Effect on RUVBL1 gene expression in human CUTLL1 cells in presence of 1 uM dexamethasone at 30 uM after 24 hrs by microarray method; format: functional, cell-based; summary of the method: as §3
CUTLL1 [17] = assay: Effect on SKP2 gene expression in human CUTLL1 cells in presence of 1 uM dexamethasone at 30 uM after 24 hrs by microarray method; format: functional, cell-based; summary of the method: as §3
CUTLL1 [18] = assay: Effect on PAICS gene expression in human CUTLL1 cells in presence of 1 uM dexamethasone at 30 uM after 24 hrs by microarray method; format: functional, cell-based; summary of the method: as §2
CUTLL1 [19] = assay: Effect on CDC45 gene expression in human CUTLL1 cells in presence of 1 uM dexamethasone at 30 uM after 24 hrs by microarray method; format: functional, cell-based; summary of the method: as §2
CUTLL1 [20] = assay: Effect on SOCS1 gene expression in human CUTLL1 cells in absence of 1 uM dexamethasone at 30 uM after 24 hrs by microarray method; format: functional, cell-based; summary of the method: as §3
CUTLL1 [21] = assay: Effect on LILRB3 gene expression in human CUTLL1 cells in absence of 1 uM dexamethasone at 30 uM after 24 hrs by microarray method; format: functional, cell-based; summary of the method: as §2
CUTLL1 [22] = assay: Effect on SMAP2 gene expression in human CUTLL1 cells in absence of 1 uM dexamethasone at 30 uM after 24 hrs by microarray method; format: functional, cell-based; summary of the method: as §3
CUTLL1 [23] = assay: Effect on DDIT4 gene expression in human CUTLL1 cells in absence of 1 uM dexamethasone at 30 uM after 24 hrs by microarray method; format: functional, cell-based; summary of the method: as §2
CUTLL1 [24] = assay: Effect on BRCA1 gene expression in human CUTLL1 cells in absence of 1 uM dexamethasone at 30 uM after 24 hrs by microarray method; format: functional, cell-based; summary of the method: as §2
CUTLL1 [25] = assay: Effect on TIFA gene expression in human CUTLL1 cells in absence of 1 uM dexamethasone at 30 uM after 24 hrs by microarray method; format: functional, cell-based; summary of the method: as §3
CUTLL1 [26] = assay: Effect on PCNA gene expression in human CUTLL1 cells in absence of 1 uM dexamethasone at 30 uM after 24 hrs by microarray method; format: functional, cell-based; summary of the method: as §2
CUTLL1 [27] = assay: Effect on CHAF1A gene expression in human CUTLL1 cells in absence of 1 uM dexamethasone at 30 uM after 24 hrs by microarray method; format: functional, cell-based; summary of the method: as §2
CUTLL1 [28] = assay: Effect on CDC25A gene expression in human CUTLL1 cells in absence of 1 uM dexamethasone at 30 uM after 24 hrs by microarray method; format: functional, cell-based; summary of the method: as §2
CUTLL1 [29] = assay: Effect on PAICS gene expression in human CUTLL1 cells in absence of 1 uM dexamethasone at 30 uM after 24 hrs by microarray method; format: functional, cell-based; summary of the method: as §2
CUTLL1 [30] = assay: Effect on GINS2 gene expression in human CUTLL1 cells in absence of 1 uM dexamethasone at 30 uM after 24 hrs by microarray method; format: functional, cell-based; summary of the method: as §2
CUTLL1 [31] = assay: Effect on ATAD2 gene expression in human CUTLL1 cells in absence of 1 uM dexamethasone at 30 uM after 24 hrs by microarray method; format: functional, cell-based; summary of the method: as §2
CUTLL1 [32] = assay: Effect on MCM4 gene expression in human CUTLL1 cells in absence of 1 uM dexamethasone at 30 uM after 24 hrs by microarray method; format: functional, cell-based; summary of the method: as §2

Q: With Nc1ncc(-c2ccncc2)c(C2CC2)n1 as the compound, how does the EC50 [1] read?
A: The EC50 was 28 µM.

Q: What about the “growth inhibition (GI)” value (CUTLL1 [2]) of the same compound?
A: Its value is “inactive”.

Q: And the inhibition [3]?
A: The inhibition was “inactive”.

Q: And the “growth inhibition (GI)” value (CUTLL1 [4])?
A: Its value is “inactive”.

Q: And the Activity (CUTLL1 [5])?
A: Its Activity is “inactive”.

Q: What about the Activity (CUTLL1 [6]) of the same compound?
A: Its Activity is “Active”.

Q: What about the Activity (CUTLL1 [7]) of the same compound?
A: Its Activity is “inactive”.

Q: What about the Activity (CUTLL1 [8]) of the same compound?
A: The Activity was “Active”.

Q: What about the Activity (CUTLL1 [9]) of the same compound?
A: Its Activity is “Active”.

Q: And the Activity (CUTLL1 [10])?
A: Its Activity is “Active”.

Q: What about the Activity (CUTLL1 [11]) of the same compound?
A: The Activity was “Active”.

Q: What about the Activity (CUTLL1 [12]) of the same compound?
A: Its Activity is “Active”.

Q: And the Activity (CUTLL1 [13])?
A: The Activity was “Active”.

Q: What about the Activity (CUTLL1 [14]) of the same compound?
A: The Activity was “Active”.

Q: What about the Activity (CUTLL1 [15]) of the same compound?
A: Its Activity is “Active”.

Q: What about the Activity (CUTLL1 [16]) of the same compound?
A: Its Activity is “Active”.

Q: What about the Activity (CUTLL1 [17]) of the same compound?
A: The Activity was “Active”.

Q: What about the Activity (CUTLL1 [18]) of the same compound?
A: Its Activity is “Active”.

Q: What about the Activity (CUTLL1 [19]) of the same compound?
A: The Activity was “Active”.

Q: And the Activity (CUTLL1 [20])?
A: The Activity was “inactive”.

Q: And the Activity (CUTLL1 [21])?
A: The Activity was “inactive”.

Q: And the Activity (CUTLL1 [22])?
A: The Activity was “inactive”.

Q: What about the Activity (CUTLL1 [23]) of the same compound?
A: The Activity was “inactive”.

Q: What about the Activity (CUTLL1 [24]) of the same compound?
A: The Activity was “inactive”.

Q: What about the Activity (CUTLL1 [25]) of the same compound?
A: The Activity was “inactive”.

Q: And the Activity (CUTLL1 [26])?
A: Its Activity is “inactive”.

Q: What about the Activity (CUTLL1 [27]) of the same compound?
A: Its Activity is “inactive”.

Q: And the Activity (CUTLL1 [28])?
A: The Activity was “inactive”.

Q: What about the Activity (CUTLL1 [29]) of the same compound?
A: The Activity was “inactive”.

Q: What about the Activity (CUTLL1 [30]) of the same compound?
A: Its Activity is “inactive”.

Q: What about the Activity (CUTLL1 [31]) of the same compound?
A: The Activity was “inactive”.

Q: And the Activity (CUTLL1 [32])?
A: Its Activity is “inactive”.

Source: ChEMBL document CHEMBL3351896, “Small Molecule that Reverses Dexamethasone Resistance in T-cell Acute Lymphoblastic Leukemia (T-ALL)” (ACS Med Chem Lett, 2014)
